Source: ChEMBL document CHEMBL1153592, “1,8-Naphthyridine-3-carboxamide derivatives with anticancer and anti-inflammatory activity” (Eur J Med Chem, 2009)
Active and inactive are the calls of the source. No cut-off for these calls is given here.

What was measured:
PA-1 [1] = assay: Cytotoxicity against human PA1 cells at 10 uM after 72 hrs by MTT assay; type: functional, cell-based
Outline: (§1)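 Three-day MTT screen with 5000–10,000 cells/well and 72 h compound exposure at the top screening concentration. After 3 h of MTT uptake, lysis with 10% SDS–0.01 N HCl, then A540 read after 1 h. % cytotoxicity = (1 − X/R1)×100, where X is treated minus blank absorbance and R1 is untreated control absorbance.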

A549 [2] = assay: Cytotoxicity against human A549 cells at 10 uM after 72 hrs by MTT assay; type: functional, cell-based; outline: as §1
ECV-304 [3] = assay: Cytotoxicity against human ECV304 cells at 10 uM after 72 hrs by MTT assay; type: functional, cell-based; outline: as §1
K562 [4] = assay: Cytotoxicity against human K562 cells at 10 uM after 72 hrs by MTT assay; type: functional, cell-based; outline: as §1
HBL-100 [5] = assay: Cytotoxicity against human HBL100 cells at 10 uM after 72 hrs by MTT assay; type: functional, cell-based; outline: as §1
KB [6] = assay: Cytotoxicity against human KB cells at 10 uM after 72 hrs by MTT assay; type: functional, cell-based; outline: as §1
[7] = Cytotoxicity against mouse NIH/3T3 cells at 10 uM after 72 hrs by MTT assay; type: cell-based; details: nih3t3, 72 h; outline: as §1
DU-145 [8] = assay: Cytotoxicity against human DU145 cells at 10 uM after 72 hrs by MTT assay; type: functional, cell-based; outline: as §1
SW-620 [9] = assay: Cytotoxicity against human SW620 cells at 10 uM after 72 hrs by MTT assay; type: functional, cell-based; outline: as §1
MIA PaCa-2 [10] = assay: Cytotoxicity against human MIAPaCa2 cells at 10 uM after 72 hrs by MTT assay; type: functional, cell-based; outline: as §1
DU-145 [11] = assay: Cytotoxicity against human DU145 cells after 72 hrs by MTT assay; type: functional, cell-based; details: DU-145, 72 h
PA-1 [12] = assay: Cytotoxicity against human PA1 cells after 72 hrs by MTT assay; type: functional, cell-based; details: PA-1, 72 h
MIA PaCa-2 [13] = assay: Cytotoxicity against human MIAPaCa2 cells after 72 hrs by MTT assay; type: functional, cell-based; details: MIA PaCa-2, 72 h
ECV-304 [14] = assay: Cytotoxicity against human ECV304 cells after 72 hrs by MTT assay; type: functional, cell-based
A549 [15] = assay: Cytotoxicity against human A549 cells after 72 hrs by MTT assay; type: functional, cell-based; details: A549, 72 h
[16] = Antiinflammatory activity in C57BL/6 mouse DC assessed as inhibition of LPS-induced IL-6 production at 0.1 ug/ml after 24 hrs by ELISA; type: functional
Outline: (§2)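 Dendritic cells grown from femoral bone marrow of 8–12-week-old C57BL/6 mice in RPMI-1640 with 10% FBS and 20 ng/ml rmGM-CSF at 37 °C, 5% CO2. Day-6 immature DCs were stimulated with 10 ng/ml LPS plus compound for 24 h. Supernatant cytokine/chemokine measured by ELISA (pg/ml); % change = (B−A)/A×100, versus LPS-stimulated DCs alone.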

SW-620 [17] = assay: Cytotoxicity against human SW620 cells after 72 hrs by MTT assay; type: functional, cell-based; details: SW-620, 72 h
[18] = Antiinflammatory activity in C57BL/6 mouse DC assessed as inhibition of LPS-induced IL1-beta production at 0.1 ug/ml after 24 hrs by ELISA; type: functional; outline: as §2
[19] = Antiinflammatory activity in C57BL/6 mouse DC assessed as inhibition of LPS-induced IL-6 production at 1 ug/ml after 24 hrs by ELISA; type: functional; outline: as §2
[20] = Antiinflammatory activity in C57BL/6 mouse DC assessed as inhibition of LPS-induced IL1-beta production at 1 ug/ml after 24 hrs by ELISA; type: functional; outline: as §2
K562 [21] = assay: Cytotoxicity against human K562 cells after 72 hrs by MTT assay; type: functional, cell-based; details: K562, 72 h
HBL-100 [22] = assay: Cytotoxicity against human HBL100 cells after 72 hrs by MTT assay; type: functional, cell-based; details: HBL-100, 72 h
KB [23] = assay: Cytotoxicity against human KB cells after 72 hrs by MTT assay; type: functional, cell-based
[24] = Cytotoxicity against mouse NIH/3T3 cells after 72 hrs by MTT assay; type: cell-based, NIH3T3
[25] = Homo sapiens, ECV-304, 72 h, read-out: IC50
[26] = Mus musculus, NIH3T3, 72 h, read-out: IC50

Row | SMILES | IC50 (DU-145 [11]) | IC50 (PA-1 [12]) | IC50 (MIA PaCa-2 [13]) | IC50 (ECV-304 [14]; [25]) | IC50 (A549 [15]) | inhibition (INH) [16] | IC50 (SW-620 [17]) | inhibition (INH) [18] | inhibition (INH) [19] | inhibition (INH) [20] | IC50 (K562 [21]) | IC50 (HBL-100 [22]) | IC50 (KB [23]) | IC50 [24, 26] | IC50 ([24]; nih3t3) | also measured
1 | C#CCn1cc(C(=O)NC(C(=O)NC2CCCCC2)c2ccccc2)c(=O)c2ccc(Cl)nc21 (centres undefined) |  |  |  |  |  |  |  |  |  |  |  |  |  |  |  | Activity (PA-1 [1]): inactive; Activity (A549 [2]): inactive; Activity (ECV-304 [3]): inactive; Activity (K562 [4]): inactive; Activity (HBL-100 [5]): inactive; Activity (KB [6]): inactive; Activity [7]: Not Active; Activity (DU-145 [8]): inactive; Activity (SW-620 [9]): inactive; Activity (MIA PaCa-2 [10]): inactive
2 | C#CCn1cc(C(=O)NC(C(=O)Nc2ccccc2)c2ccccc2)c(=O)c2cc(F)c(N3CCCC3)nc21 (centres undefined) |  |  |  |  |  |  |  |  |  |  |  |  |  |  |  | Activity (PA-1 [1]): inactive; Activity (A549 [2]): inactive; Activity (ECV-304 [3]): inactive; Activity (K562 [4]): inactive; Activity (HBL-100 [5]): inactive; Activity (KB [6]): inactive; Activity [7]: Not Active; Activity (DU-145 [8]): inactive; Activity (SW-620 [9]): inactive; Activity (MIA PaCa-2 [10]): inactive
3 | C#CCn1cc(C(=O)NC(CC(=O)NC2CCCC2)c2ccccc2)c(=O)c2cc(F)c(Cl)nc21 (centres undefined) | > 10 µM | 680 nM | 4.4 µM | 5.1 µM | 6.1 µM | 80.1% | 2100 nM | 83.4% | 100% | 102% | 7.3 µM | 2 µM | 4.9 µM | 2.4 µM |  | 
4 | C#CCn1cc(C(=O)NC(C(=O)NC2CCCCC2)c2ccccc2)c(=O)c2cc(F)c(Cl)nc21 (centres undefined) | > 10 µM | 1800 nM | > 10 µM | > 10 µM | > 10 µM |  | > 10000 nM |  |  |  | > 10 µM | > 10 µM | > 10 µM | 7.4 µM |  | 
5 | C#CCn1cc(C(=O)NC(C(=O)NC2CCCC2)c2ccccc2)c(=O)c2cc(F)c(Cl)nc21 (centres undefined) | 3.2 µM | 1800 nM | 1.7 µM | 3.2 µM | > 10 µM |  | 3400 nM |  |  |  | 5.9 µM | 5.1 µM | 3.5 µM | 0.4 µM |  | 
6 | C#CCn1cc(C(=O)NC(C(=O)Nc2ccccc2)c2ccccc2)c(=O)c2ccc(Cl)nc21 (centres undefined) | 1.7 µM | > 10000 nM | 9.7 µM | > 10 µM | > 10 µM | 76.5% | 2200 nM | 82% | 91.7% | 86.3% | 3.3 µM | 7.8 µM | 2.1 µM |  | Not Active | 
7 | C#CCn1cc(C(=O)NC(CC(=O)Nc2ccccn2)c2ccccc2)c(=O)c2cc(F)c(Cl)nc21 (centres undefined) | 2.1 µM | > 10000 nM | > 10 µM | > 10 µM | > 10 µM | 75.5% | 2300 nM | 83.4% | 99.1% | 109.6% | > 10 µM | > 10 µM | 2.3 µM | 4.2 µM |  | 
8 | C#CCn1cc(C(=O)NC(C(=O)NC2CCCCC2)c2ccccc2)c(=O)c2cccnc21 (centres undefined) |  |  |  |  |  |  |  |  |  |  |  |  |  |  |  | Activity (PA-1 [1]): inactive; Activity (A549 [2]): inactive; Activity (ECV-304 [3]): inactive; Activity (K562 [4]): inactive; Activity (HBL-100 [5]): inactive; Activity (KB [6]): inactive; Activity [7]: Not Active; Activity (DU-145 [8]): inactive; Activity (SW-620 [9]): inactive; Activity (MIA PaCa-2 [10]): inactive
9 | C#CCn1cc(C(=O)NC(C(=O)Nc2ccccc2)c2ccccc2)c(=O)c2cccnc21 (centres undefined) | 8.8 µM | 8900 nM | > 10 µM | > 10 µM | > 10 µM | 79.3% | > 10000 nM | 39.9% | 79.3% | 64.6% | > 10 µM | > 10 µM | 3 µM |  | Not Active | 
10 | C#CCn1cc(C(=O)NC(CC(=O)Nc2ccccn2)c2ccccc2)c(=O)c2ccc(Cl)nc21 (centres undefined) | 4.9 µM | 1700 nM | > 10 µM | > 10 µM | > 10 µM | 78.2% | 2900 nM | 57.3% | 82.9% | 82% | 5.9 µM | > 10 µM | 5.2 µM |  | Not Active | 
11 | C#CCn1cc(C(=O)NC(C(=O)NC2CCCC2)c2ccccc2)c(=O)c2ccc(Cl)nc21 (centres undefined) |  |  |  |  |  |  |  |  |  |  |  |  |  |  |  | Activity (PA-1 [1]): inactive; Activity (A549 [2]): inactive; Activity (ECV-304 [3]): inactive; Activity (K562 [4]): inactive; Activity (HBL-100 [5]): inactive; Activity (KB [6]): inactive; Activity [7]: Not Active; Activity (DU-145 [8]): inactive; Activity (SW-620 [9]): inactive; Activity (MIA PaCa-2 [10]): inactive
12 | C#CCn1cc(C(=O)NC(C(=O)Nc2ccccc2)c2ccccc2)c(=O)c2cc(F)c(Cl)nc21 (centres undefined) | 0.6 µM | 500 nM | > 10 µM | 9.1 µM | > 10 µM | 84.4% | 1400 nM | 44.3% | 99.9% | 97% | 5 µM | > 10 µM | 1.1 µM |  | Not Active | 
13 | C#CCn1cc(C(=O)NC(C(=O)NC2CCCC2)c2ccccc2)c(=O)c2cccnc21 (centres undefined) | > 10 µM | > 10000 nM | > 10 µM | > 10 µM | > 10 µM |  | > 10000 nM |  |  |  | > 10 µM | > 10 µM | 4.5 µM |  | Not Active | 
14 | C#CCn1cc(C(=O)NC(CC(=O)Nc2ccccc2)c2ccccc2)c(=O)c2ccc(Cl)nc21 (centres undefined) | > 10 µM | 540 nM | 3 µM | 4 µM | > 10 µM | 69.5% | 2900 nM | 28.3% | 75.4% | 99.4% | 7.7 µM | 4 µM | > 10 µM | 4.4 µM |  | 
15 | C#CCn1cc(C(=O)NC(CC(=O)NC2CCCCC2)c2ccccc2)c(=O)c2cc(F)c(Cl)nc21 (centres undefined) | 8.03 µM | 2300 nM | 4.9 µM | 9.8 µM | > 10 µM |  | > 10000 nM |  |  |  | 6.2 µM | > 10 µM | > 10 µM |  | Not Active | 
16 | C#CCn1cc(C(=O)NC(CC(=O)NC2CCCC2)c2ccccc2)c(=O)c2ccc(Cl)nc21 (centres undefined) | > 10 µM | 1100 nM | 2.4 µM | 7.8 µM | 9.5 µM | 79.8% | 2700 nM | 82% | 81.7% | 18.1% | 6.8 µM | 3.2 µM | > 10 µM | 4.4 µM |  | 
17 | C#CCn1cc(C(=O)NC(CC(=O)NC2CCCCC2)c2ccccc2)c(=O)c2cccnc21 (centres undefined) |  |  |  |  |  |  |  |  |  |  |  |  |  |  |  | Activity (PA-1 [1]): inactive; Activity (A549 [2]): inactive; Activity (ECV-304 [3]): inactive; Activity (K562 [4]): inactive; Activity (HBL-100 [5]): inactive; Activity (KB [6]): inactive; Activity [7]: Not Active; Activity (DU-145 [8]): inactive; Activity (SW-620 [9]): inactive; Activity (MIA PaCa-2 [10]): inactive
18 | COc1cccc2c1C(=O)c1c(O)c3c(c(O)c1C2=O)C[C@@](O)(C(=O)CO)C[C@@H]3O[C@H]1C[C@H](N)[C@H](O)[C@H](C)O1 [DOXORUBICIN] | 0.1 µM | 630 nM | 0.15 µM |  |  |  | 80 nM |  |  |  |  | 0.24 µM |  | 0.39 µM |  | IC50 (ECV-304 [14]; ecv-304): Not Active
